High-throughput results (PubChem)
proCasp7 act – procaspase-7 activators, primary screen, counter-screen for procaspase-3 activator project, biochemical, absorbance, HTS, human; recombinant procaspase-7, Ac-DEVD-pNA absorbance 405 nm; D23A/D198A/D206A triple mutant, cannot self-cleave; scale: DMSO 0, 5 µM enzyme 100; actives 0.093% (n = 330,000); AID 463210, 2010; Caspase-7 (Homo sapiens), P55210; activation, % at 8.5 µM;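 active = percent activation above the screen-wide mean plus 3 SD, cut at about 25% in these data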
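Detection: p-Nitroaniline absorbance at 405 nm, read at 0 and 120 min; system: Uncleavable procaspase-7 mutant enzyme; evaluation: % activation from two-timepoint absorbance difference, scaled to controls; times: 1 h enzyme–compound preincubation and 2 h substrate reaction, both 25 °C; buffer or medium: Zinc-free HEPES pH 7.4 with 300 mM NaCl, 0.01% Triton X-100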
PLC-gamma1 inh – PLC-gamma1 enzyme inhibitors, primary screen, biochemical, fluorescence, purified enzyme | AID 720700, 2013 | inhibition, % at 12.2 µM | actives 0.84% (n = 370,000) | fluorogenic substrate | 1-phosphatidylinositol 4,5-bisphosphate phosphodiesterase gamma-1 (Homo sapiens), P19174; in the data active = inhibition above about 9.5%
PLCb3 inh – human PLC-beta3 inhibitors, primary screen, biochemical, fluorescence | 1-phosphatidylinositol 4,5-bisphosphate phosphodiesterase beta-3 (Homo sapiens), Q01970 | Purified PLC-beta3, fluorogenic substrate | inhibition, % at 12.2 µM | actives 0.18% (n = 370,000); in the data active = inhibition above about 11%;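 also: 0% = median of compound wells on plate and 100% = full blocker control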
Target sequence (Q01970 whole entry, looked up): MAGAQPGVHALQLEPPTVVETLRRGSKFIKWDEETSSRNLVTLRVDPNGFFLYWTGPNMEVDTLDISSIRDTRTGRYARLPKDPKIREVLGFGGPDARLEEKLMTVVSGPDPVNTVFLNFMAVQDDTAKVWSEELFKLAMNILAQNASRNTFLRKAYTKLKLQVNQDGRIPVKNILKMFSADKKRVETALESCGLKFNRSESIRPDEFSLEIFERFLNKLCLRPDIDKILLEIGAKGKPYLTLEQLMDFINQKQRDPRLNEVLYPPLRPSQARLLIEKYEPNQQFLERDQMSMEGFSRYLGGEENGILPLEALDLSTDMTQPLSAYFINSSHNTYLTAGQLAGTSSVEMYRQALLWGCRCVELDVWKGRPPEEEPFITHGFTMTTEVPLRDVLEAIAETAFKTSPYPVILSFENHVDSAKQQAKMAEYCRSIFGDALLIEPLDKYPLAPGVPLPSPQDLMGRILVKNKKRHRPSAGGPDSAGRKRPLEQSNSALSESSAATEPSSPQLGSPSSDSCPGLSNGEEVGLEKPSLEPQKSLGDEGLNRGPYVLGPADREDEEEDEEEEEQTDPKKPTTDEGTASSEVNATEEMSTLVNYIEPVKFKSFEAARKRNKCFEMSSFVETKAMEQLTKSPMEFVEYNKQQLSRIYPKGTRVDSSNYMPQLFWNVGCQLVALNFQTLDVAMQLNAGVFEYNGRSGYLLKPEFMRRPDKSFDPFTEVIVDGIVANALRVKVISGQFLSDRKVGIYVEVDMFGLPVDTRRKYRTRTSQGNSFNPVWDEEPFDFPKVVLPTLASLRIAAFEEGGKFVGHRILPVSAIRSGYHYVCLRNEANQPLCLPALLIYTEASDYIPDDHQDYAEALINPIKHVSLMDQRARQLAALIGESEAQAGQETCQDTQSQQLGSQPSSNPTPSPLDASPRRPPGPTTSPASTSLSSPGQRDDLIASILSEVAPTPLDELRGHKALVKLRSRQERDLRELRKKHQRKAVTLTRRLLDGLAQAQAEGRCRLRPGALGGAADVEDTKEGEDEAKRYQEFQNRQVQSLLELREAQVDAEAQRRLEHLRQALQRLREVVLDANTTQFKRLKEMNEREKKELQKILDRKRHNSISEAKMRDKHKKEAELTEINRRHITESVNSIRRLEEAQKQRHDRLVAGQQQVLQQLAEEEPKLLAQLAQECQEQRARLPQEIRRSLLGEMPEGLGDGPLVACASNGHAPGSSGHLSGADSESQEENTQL
procasp3 activ – activators of human procaspase-3 D3A mutant, primary screen, biochemical, absorbance, PC-3 D3A mutant, single concentration | Caspase-3 (Homo sapiens), P42574 | recombinant procaspase-3 D3A, Ac-DEVD-pNA absorbance 405 nm | activation, % at 8.5 µM | actives 0.11% (n = 330,000) | AID 463141, 2010;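 active = activation above the mean of all tested compounds plus 3 SD, cut at about 21% in these data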;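 also: 0% = DMSO alone and 100% = DMSO wells spiked with extra 5 µM PC-3 D3A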
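Technique: 405 nm absorbance of p-nitroaniline, reads at 0 and 120 min; Test system: Procaspase-3 D3A mutant; Incubation: 1 h enzyme-compound preincubation, then 2 h substrate reaction, 25 °C; Repeats: singlicate, each compound tested once; Benchmarks: low control DMSO wells, high control DMSO plus 5 µM PC-3 D3A.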
sPLA2-III inh – human group III sPLA2 inhibitors, primary screen, biochemical, QFRET, BODIPY PC-A2 liposome substrate. QFRET BODIPY PC-A2 liposome hydrolysis, fluorescence. inhibition, % at 12.2 µM. Group 3 secretory phospholipase A2 (Homo sapiens), Q9NZ20. actives 0.56% (n = 370,000);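 active = inhibition above mean plus 3 SD of compounds lying within the high and low control bounds, cut at about 19% in these data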;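 also: 0% = median of test compound wells and 100% = no enzyme DMSO wells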
Numbers without * were called inactive. Sampled rows, rich in hits. Any-hit rate of the full collection: about 1.6%.

Screening COc1ccc(S(=O)(=O)N2CCN(c3ccccc3)CC2)cc1OC returned PLC-gamma1 inh 1, PLCb3 inh -6 and sPLA2-III inh 9.
`O=C(CCCN1C(=O)S/C(=C\c2ccccc2)C1=O)NNC(=O)c1ccccc1O` gave proCasp7 act -5, PLC-gamma1 inh -1, PLCb3 inh -3, procasp3 activ -4 and sPLA2-III inh 25*.
Screening Cc1ccccc1OCC(O)CNC1CCC(NCC(O)COc2ccccc2C)CC1 (stereo unspecified) returned proCasp7 act 2, PLC-gamma1 inh 16*, PLCb3 inh 7, procasp3 activ 7 and sPLA2-III inh -16.
For COc1ccc(C(=O)Nc2ccc3c(c2)nc(CN2CCCC2)n3C)cc1 the results were proCasp7 act 2, PLC-gamma1 inh -10, PLCb3 inh -19, procasp3 activ -4 and sPLA2-III inh 1.
Screening CC(C)(C)C1CCc2[nH]nc(C(=O)O)c2C1 (stereo unspecified) returned proCasp7 act 1, PLC-gamma1 inh 15*, PLCb3 inh 10, procasp3 activ -3 and sPLA2-III inh 1.
Screening O=C(Nc1ccc(Nc2cccnc2)cc1)c1c[nH]c2ccccc12 returned PLC-gamma1 inh -125, PLCb3 inh -158 and sPLA2-III inh 25*.
CCCCn1c(N)c(N(Cc2ccccc2OC)C(=O)COc2ccccc2C#N)c(=O)[nH]c1=O was read as proCasp7 act 3, PLC-gamma1 inh 0, PLCb3 inh -9, procasp3 activ -3 and sPLA2-III inh 1.
`Cc1ccc(F)cc1NC(=O)c1ccc(NS(=O)(=O)c2ccc(Br)s2)cc1` gave proCasp7 act -1, PLC-gamma1 inh -3, PLCb3 inh -9, procasp3 activ 2 and sPLA2-III inh -30.
For O=C(O)c1cc(O)c2c(c1)[C@@H]([C@H]1c3cc(C(=O)O)cc(O)c3C(=O)c3c(O[C@@H]4O[C@H](CO)[C@@H](O)[C@H](O)[C@H]4O)cccc31)c1cccc(OC3O[C@H](CO)[C@@H](O)[C@H](O)[C@H]3O)c1C2=O (stereo partly specified) the results were proCasp7 act -21, PLC-gamma1 inh 7, PLCb3 inh 12*, procasp3 activ -1 and sPLA2-III inh 17.
For COc1ccc(NC(=O)COc2ccc(CNCCCN3CCOCC3)cc2OC)cc1 the results were proCasp7 act 14, PLC-gamma1 inh 10*, PLCb3 inh 6, procasp3 activ -2 and sPLA2-III inh 0.
For CCCc1nnn(S(=O)(=O)c2ccc([N+](=O)[O-])cc2)c1CCC the results were PLC-gamma1 inh 12*, PLCb3 inh 13* and sPLA2-III inh 10.
Screening c1ccc(SCCN2CCN(c3ccccc3)CC2)cc1 returned proCasp7 act -16, PLC-gamma1 inh 10*, PLCb3 inh -4, procasp3 activ -3 and sPLA2-III inh 1.
For COc1ccc(-c2nnn(CC(=O)NCCc3ccc(OC)c(OC)c3)n2)cc1 the results were proCasp7 act 15, PLC-gamma1 inh 3, PLCb3 inh -3, procasp3 activ 7 and sPLA2-III inh -4.
Screening O=C(NNc1ccccc1[N+](=O)[O-])Nc1ccccc1 returned proCasp7 act -15 and procasp3 activ -12.
For Cc1cc(/C=C2\SC(=S)N(C)C2=O)c(C)n1-c1cccc(O)c1 the results were proCasp7 act -7, PLC-gamma1 inh -7, PLCb3 inh -11, procasp3 activ -4 and sPLA2-III inh -5.
Screening Cc1ccc(NC(=O)CSCc2ccco2)cc1 returned proCasp7 act -15, PLC-gamma1 inh 1, PLCb3 inh -2, procasp3 activ -2 and sPLA2-III inh 1.
O=C(N/N=C/c1c[nH]c2ccccc12)c1[nH]c2ccc(Br)cc2c1-c1ccccc1 was read as PLC-gamma1 inh -319, PLCb3 inh -447 and sPLA2-III inh 22*.
`COC(=O)C[C@H]1CC[C@@H]2[C@@H](COc3ccc(NS(=O)(=O)c4ccccc4Cl)cc3C(=O)N2C)O1` gave PLC-gamma1 inh -1, PLCb3 inh -3 and sPLA2-III inh -1.
O=C(CCCc1ccccc1)Nc1cccnc1Cl was read as proCasp7 act 8, PLC-gamma1 inh 3, PLCb3 inh 12*, procasp3 activ -1 and sPLA2-III inh 5.
For Cc1ccc(C2=NNC3(CCOC(C)(C)C3)S2)cc1 (stereo unspecified) the results were proCasp7 act -2, PLC-gamma1 inh 0, PLCb3 inh 0, procasp3 activ 0 and sPLA2-III inh -1.
C[C@H]1CN([C@@H](C)CO)C(=O)CCCn2nncc2CO[C@@H]1CN(C)Cc1ccc(Cl)c(Cl)c1 was read as PLC-gamma1 inh -1, PLCb3 inh 1 and sPLA2-III inh 0.
CC1CCCN(S(=O)(=O)c2ccc(S(=O)(=O)NC(C)c3cccs3)cc2)C1 (stereo unspecified) was read as proCasp7 act -3, PLC-gamma1 inh 1, PLCb3 inh 3, procasp3 activ 1 and sPLA2-III inh -30.
COCCNC(=O)C(c1ccncc1)N(C(=O)c1sc(C)nc1C)c1cccc(C)c1 (stereo unspecified) was read as proCasp7 act -1, PLC-gamma1 inh 1, PLCb3 inh 2, procasp3 activ 1 and sPLA2-III inh -1.
c1nc(NCc2ccc3c(c2)OCO3)c2cc(-c3ccc4c(c3)OCCO4)ccc2n1 was read as proCasp7 act 7, PLC-gamma1 inh -31, PLCb3 inh -53, procasp3 activ 2 and sPLA2-III inh -16.
Screening CC1CCN(C(=O)COC(=O)c2ccc3ccccc3n2)CC1 returned proCasp7 act 5, PLC-gamma1 inh 0, PLCb3 inh -9, procasp3 activ 1 and sPLA2-III inh 6.
`CCOc1ccc(C(=O)c2ccc([N+](=O)[O-])cc2Cl)cc1` gave proCasp7 act -3, PLC-gamma1 inh 8, PLCb3 inh 1, procasp3 activ 0 and sPLA2-III inh 12.
For CCC[C@@H](CN[C@@H](CNC)C(C)C)NCCCCc1ccccc1 the results were proCasp7 act 0, PLC-gamma1 inh 1, PLCb3 inh 2, procasp3 activ 0 and sPLA2-III inh 19.
O=C(CCNC(=O)C1CCN(S(=O)(=O)c2ccc(F)cc2)CC1)NCc1ccccn1 was read as PLC-gamma1 inh 1, PLCb3 inh -3 and sPLA2-III inh 2.
